Laboratory results: the EternaBench riboswitch data

Tested on: MS2 coat protein
Test: apparent Kd, MS2 coat protein; higher = weaker binding; RNA-MaP array; FMN 200 µM where present
How it was run: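 Binding was read on Illumina sequencing-chip clusters where stalled E. coli RNA polymerase had transcribed each design. A titration of SNAP-549-labelled MS2 coat protein began at 0.7 or 1.5 nM and doubled to 3 µM, once without ligand and once with constant ligand, in 100 mM Tris-HCl pH 7.5, 80 mM KCl, 4 mM MgCl2, BSA, DTT, yeast tRNA and Tween-20. The apparent Kd is the median of filtered per-cluster binding-curve fits, based on green signal normalised to red-channel RNA signal and control-cluster median Fmax.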

[1] = designed as: OFF switch for flavin mononucleotide, no ligand
[2] = ligand present: flavin mononucleotide, designed as: OFF switch for flavin mononucleotide
[3] = designed as: ON switch for flavin mononucleotide, no ligand
[4] = ligand present: flavin mononucleotide, designed as: ON switch for flavin mononucleotide

Row | Sequence | apparent Kd [1] [nM] | apparent Kd [2] [nM] | apparent Kd [3] [nM] | apparent Kd [4] [nM]
1 | AUUAUGUAAGGAUAUCUUACAUGUGACUUCGGUCACUGUUAAGAGAAGGUACAUGAGGAUCACCCAUGUAUAAC | 19.6 | 22.4 | – | –
2 | GCCAUCGUAUGAGGAUAUGGCACCGAAACGGUGCCAGAAGGCAUGUCGAUAGACAUGAGGAUCACCCAUGUAUUAUCGAUGGCA | – | – | 107 | 31.3
3 | UUACUCAUGUAAGGAUAUGCAGCCGCUUCGGCUGCAGAAGGUACUAUAAUACAUGAGGAUCACCCAUGUCUUUUUAAUUUAGAC | – | – | 82.7 | 36.5
4 | UUUUAACAUGAGGAUCACCCAUGUGAGGAUAUCGAAAUUUAUAUUAAUAUUAUUUUUACGAGAAGGCACAUUUU | 90.3 | 95.4 | – | –
5 | AAAUUUAACGAAGGAUAUGCUGACAUGAGGAUCACCCAUGUGUGCCUUGUGUUGCUGAUUAGGUUGCAGAAGGUCGUAUACAUA | 330 | 1230 | – | –
6 | CUUUUGUGAGGAUAUCAGUAGUAAAUAAAUAAAAUUACUACUGAGAAGGCACAUGAGGAUCACCCAUGUUCCUC | 41.2 | 305 | – | –
7 | UUGUUGUAUGUAGGAUAUGCAUAUUGUUAUUAUGCAGAAGGACAUGAGGAUCACCCAUGUAUAUUAUUAUUAUAUGUUAUAUAU | 23.5 | 27.8 | – | –
8 | CUAAGUGCCGGAGGAUAUACAUGAGGAUCACCCAUGUCAGUCUGUUUACAUGUAGAAGGCCGGCGAACAAAGGACUUGCCAAGA | 48.1 | 298 | – | –
9 | GGACAUCCCACAGGAUAUGCUGGACUUUGUCCAGCAGAAGGGUGAAGAACAUGAGGAUCACCCAUGUGGAUGUCCAUAUUUAAU | – | – | 1440 | 95.4
10 | GCAGACGUAGUGAGGAUAUGCUCUACCUCGGUAGAGCAGAAGGCACAUGAGGAUCACCCAUGUGAUUUUUCUGC | 40 | 573 | – | –
11 | UAUUGAUAAUAUUUUAACAUGAGGAUCACCCAUGUCGCUAGACAGGAUAUAUUUUAUUUGUUUAAGUAGAAGGGUCGUAGAUUU | – | – | 200 | 152
12 | GUUUCGUCAGGAUAUGUGGCUUCGAUCGUGCGAAGAAGGCUACAGAAGGCACAUGAGGAUCACCCAUGUUCGUC | – | 34.6 | – | –
13 | CCUGGAUCAUGAGGAUAUGGCACCUUAUUGGUGCCAGAAGGCAUGUCUCUUGACAUGAGGAUCACCCAUGUAAUAAAUUCCAGG | – | – | 1020 | 124
14 | GUGGUCAGACAUGAGGAUCACCCAUGUGGAAUAAAUAAGGAAAAGGAUAUUCAAUAUAGGAUAUAGAAGAAGGUUUGGUUGGUG | – | – | 74.4 | 83.4
15 | GCGAUUUUGUAAGGAUAUACACGAGUUUUAAGUGUAGAAGGUACUUACAUGAGGAUCACCCAUGUAUAAAUGUAUAAUAGUCGC | – | – | 9.11 | 7.51
16 | UGUUAAUUGUAGAAGGGUGACAUGAGGAUCACCCAUGUUCACAUGCGAUUUACGGCGCAUGUUCCACAGGAUAUACAGUUGAGU | – | – | 556 | 97.8
17 | CGUCUAUGCCAGAAGGCAUGUCAAAAGACAUGAGGAUCACCCAUGUAAAUGAGGAUAUGGCAUAGACGAAAAGUGCGAAAGCAC | – | – | 136 | 13.6
18 | AAGGGUACUUUCGGAACGACAUGAGGAUCACCCAUGUAUACUGAGGAUAUCUACUACUAAGGACGGGAGAAGGCAGUGUAAUGU | 18 | 20.3 | – | –
19 | UGUAACCAAGGAUAUACAUGAGGAUCACCCAUGUAAUGUAGUAUAGUGUGUGUGAGGUGUAGAAGGAGGGAUGU | 76.3 | 73.6 | – | –
20 | UGAUAGGACAGAGGAUAUACGUGCUGGAGAUACUAGCAAAGUAUCUCGACAUGAGGAUCACCCAUGUAGAAGGCUGUCCUAUCU | 25.2 | 89.4 | – | –
